TNAP inh noacc = TNAP (human) inhibition, acceptor-free conditions; P05186; purified TNAP, CDP-star luminescence, 30 min; inhibition, % at 20 µM; 0.26% of 200,000 active;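 active = tissue-nonspecific alkaline phosphatase inhibition above about 50% at 20 µM in the single-dose screen, limit read from the data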;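 also: 0% = DMSO negative control and 100% = EDTA positive control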
Target sequence (P05186 whole entry, looked up): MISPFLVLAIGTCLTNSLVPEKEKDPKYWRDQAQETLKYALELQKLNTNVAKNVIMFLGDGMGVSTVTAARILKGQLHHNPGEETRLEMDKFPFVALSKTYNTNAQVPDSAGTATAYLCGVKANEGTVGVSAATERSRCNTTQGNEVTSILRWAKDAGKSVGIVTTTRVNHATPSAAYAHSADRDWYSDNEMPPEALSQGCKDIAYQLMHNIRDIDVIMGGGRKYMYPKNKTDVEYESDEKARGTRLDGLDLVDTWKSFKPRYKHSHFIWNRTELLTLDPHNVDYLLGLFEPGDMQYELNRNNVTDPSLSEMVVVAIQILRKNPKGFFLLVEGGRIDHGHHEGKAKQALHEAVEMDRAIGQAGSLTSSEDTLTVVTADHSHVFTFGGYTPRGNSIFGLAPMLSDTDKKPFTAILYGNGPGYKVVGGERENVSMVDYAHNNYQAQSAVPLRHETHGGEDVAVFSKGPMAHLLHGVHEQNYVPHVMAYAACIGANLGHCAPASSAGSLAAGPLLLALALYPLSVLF
WT yeast gro inh = growth inhibition of WT yeast, mitochondrial fusion screen; mitochondrial fusion phenotypic screen, WT strain; inhibition, % at 10 µM; 2.1% of 190,000 active; AID 1362; in the data active = inhibition above about 58%; tested in S. cerevisiae
TNAP act hiacc = activators of human TNAP at high phosphate acceptor concentration; purified TNAP, CDP-star luminescence, 1 M DEA, 30 min; stronger effect = higher value; 0 = EDTA background, 1 = DMSO-only activity; 200,000 tested, under 10 active; activation factor at 20 µM; AID 1136; P05186;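 active = activation factor at least 2 at 20 µM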
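Control set: EDTA negative control, DMSO positive control / Assay system: human TNAP / Quantity: TNAP 1/800 final / Evaluation: TNAP activation factor scaled between EDTA and DMSO control wells / Measured by: luminescent substrate turnover signal / Compound dosing: one dose, 20 µM / Times: 30 min enzyme reaction at room temperature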
TNAP inh hiacc = inhibitors of human TNAP at high phosphate acceptor concentration; P05186; purified TNAP, CDP-star luminescence, 1 M DEA; inhibition, % at 20 µM; 0.03% of 200,000 active; AID 1135;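 active = over 50% inhibition of tissue-nonspecific alkaline phosphatase at 20 µM in the single-dose screen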;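 also: plate controls were DMSO wells for no effect and EDTA-quenched wells as full inhibition for full effect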
Arbovirus anti = blocks arbovirus infection; arbovirus infection cell-based antiviral screen; inhibition, % at 10 µM; 0.37% of 200,000 active; AID 1251; in the data active = inhibition above about 30%
Starred values were filed as active, the others as inactive. Compounds with a hit are over-represented: about 2.6% of the library has one in this group of screens.

SMILES	TNAP inh noacc	WT yeast gro inh	TNAP act hiacc	TNAP inh hiacc	Arbovirus anti
O=c1cc(C23CC4CC(CC(C4)C2)C3)[nH][nH]1	-8	-16	1.1	-5	5
O=C(N/N=C/c1ccc([N+](=O)[O-])o1)c1cc(-c2cccc(Br)c2)nc2ccccc12	2	36	0.9	6	-31
C=C1c2cc(C)ccc2NC(=O)N1c1ccccc1	-8	-3	1.1	-5	-6
O=C(Nc1ccc(Cl)cc1)N1CCN(c2ccc3nnc(-c4ccc(F)cc4)n3n2)CC1	0	80*	1	0	5
CC12CCC(c3nnc(SCc4ccc(Cl)cc4)nc31)C2(C)C (stereo not given)	-11	29	1.1	-6	-4
Cc1cccc(NC(=O)N(Cc2nc3ccccc3c(=O)[nH]2)C2CCCC2)c1	-8	78*	1	-4	4
CC(C)COc1ccc(C(=O)Nc2sc3c(c2C(=O)O)CC(C)(C)OC3)cc1	8	-10	1	-5	61*
O=C(NNC(=O)C1CCN(S(=O)(=O)c2ccc(Cl)cc2)CC1)c1ccccc1	-20	3	1.1	-6	7
Cn1cc(CC(=O)NCCCN2CCCC2=O)c2ccccc21	-11	-9	1.1	-10	8
CC(C)c1ccc(NC(=O)c2sccc2-n2cccc2)cc1	-4	67*	1	3	-11
CCC(CC)NC(=O)CO/N=C/c1ccccc1OC(F)F	-10	-7	1	-4	3
CCN(C(=O)c1ccc2c(Cl)c3c(nc2c1)CCC3)c1cccc(C)c1	-1	42	1.1	-6	-33
COc1ccc(OC)c(NC(=S)NCCSc2ccc(C)cc2)c1	-37	67*	1	-2	17
COc1cc(-c2cc(=O)c3c(O)c(OC)c(OC)c(O)c3o2)ccc1O	64*	3	0.9	5	-2
CCCc1ccc(-c2cc(C(=O)N/N=C/c3ccc([N+](=O)[O-])o3)c3ccccc3n2)cc1	-2	63*	1	3	-24
COc1ccc(C(N)=O)cc1NC(=O)c1cccc(F)c1	-9	65*	1	-2	-5
O=C(N/N=C/C=C/c1ccccc1)C1CC1c1ccccc1 (stereo not given)	-1	64*	1	-3	2
C=CCN=c1scc(-c2ccc(F)cc2)n1/N=C/c1ccccn1	-7	39	1	0	1
O=S(=O)(NCC(Nc1ccc(Cl)cc1)c1ccccc1)c1ccc(Cl)cc1 (stereo not given)	-2	74*	1.1	-10	-5
O=P(O)(O)c1ccccc1OCCCCCOc1ccccc1P(=O)(O)O	89*	21	0.9	12	0
COCCN(C(=O)CCc1nnc(CCc2c[nH]c3ccccc23)o1)C(C)C	-14	3	1.1	-8	1
CSc1ccccc1NC(=O)COc1ccc(Cl)cc1Cl	-11	12	1	1	12
Cc1nc2c3cnn(-c4ccc(C)c(C)c4)c3ncn2n1	81*	3	1	2	1
N#Cc1c(C(F)(F)F)cc(-c2ccccc2)[nH]c1=O	-8	4	1	-2	22
Cc1ccc(C(c2nnnn2CC2CCCO2)N2CCN(c3cccc(C)c3C)CC2)cc1 (stereo not given)	0	60*	1	3	-31
SMILES	TNAP inh noacc	WT yeast gro inh	TNAP act hiacc	TNAP inh hiacc	Arbovirus anti
Clc1ccc(-c2ccc(/C=N/Nc3cc(N4CCOCC4)nc(N4CCOCC4)n3)o2)cc1	-5	60*	1	-4	-27
CCCCCC/C(C)=C1/SC(=S)NC1=O	-6	86*	1	1	16
Cc1ccccc1S(=O)(=O)Nc1ncnc2scc(-c3ccccc3)c12	-4	44	1	-1	58*
COCCN(C(=O)Cc1cccs1)C(C(=O)NCc1ccc(OC)cc1)c1ccccc1 (stereo not given)	-9	99*	1	-2	3
CC(C)Oc1ccc(C(=O)NC2(C(F)(F)F)NC(=O)N(CCCc3ccccc3)C2=O)cc1 (stereo not given)	-2	65*	1	-2	-21
Cc1cccc(NC(=S)NCC(C)CSc2ccc(Cl)cc2)c1 (stereo not given)	-53	82*	1.2	-18	-23
C/C(=N\Nc1ccc([N+](=O)[O-])cc1)c1ccc(O)cc1	31	17	0.7	32	-15
Cc1cc(C)n2nc(SCC(=O)c3c(N)n(CC(C)C)c(=O)n(C)c3=O)nc2n1	-1	1	1	-2	6
Cc1c(NC(=S)SCc2ccccc2)c(=O)n(-c2ccccc2)n1C	29	5	1	-2	-8
Cc1cccc(OCCCSc2nc3ccc(C)cc3[nH]2)c1	-75	82*	1.1	-6	-26
Cc1ccccc1N=C(NOCc1ccc(Cl)cc1Cl)c1nonc1N	-7	78*	1	0	-34
O=C(C1=C[C@H](C2CCCCC2)C[C@H](OCc2ccc(CO)cc2)O1)N1CCN(Cc2ccc3c(c2)OCO3)CC1	0	70*	1	-1	-18
c1ccc(Nc2nc(N3CCCCC3)nc(N3CCCCC3)n2)cc1	-16	52	1	-4	1
COc1cccc(NC(=S)N/N=C2\CC3CCC2(C)C3(C)C)c1 (stereo not given)	-3	71*	1	1	18
Cc1ccc(Nc2ncccc2C(=O)NCc2cccs2)c(C)c1	-2	67*	1	1	-24
S=c1[nH]nc(COc2ccccc2)n1/N=C/C(Cl)=C/c1ccccc1	38	73*	1	0	-37
CC(=O)Nc1ccc(C(=O)OCc2ccccc2Br)cc1	2	76*	1	-1	8
C=CCN(CC=C)C(=S)NC(=O)c1ccc(OC)cc1	-6	27	1	-3	20
C=CCn1c(SCC(=O)Nc2nnc(CC)s2)nnc1-c1ccco1	-3	-4	1	0	15
NC(=O)Nc1ccc(C(=O)OCC(=O)Nc2ccc([N+](=O)[O-])cc2C(F)(F)F)cc1	4	0	1	-5	2
Cc1nc(NC(C)c2ccccc2)c2oc3ccccc3c2n1 (stereo not given)	-8	66*	1.1	-5	7
CCN(Cc1ccncc1)C(=O)C1CCN(S(=O)(=O)c2cccs2)CC1	0	-17	1	-2	1
C/C(=N\NC(=O)c1ccccc1O)C1C(=O)c2ccccc2C1=O	60*	-17	0.9	12	18
COc1ccc(S(=O)(=O)Nc2ccc3ccccc3c2)cc1C	-9	79	1	-5	-35
Cc1ccc(S(=O)(=O)c2c(C)cc(C)nc2Oc2cccc(C)c2C)cc1	-4	66*	1	1	-18
Cc1cc(NCCCn2ccnc2)n2nc(C)c(-c3ccc(Cl)cc3)c2n1	2	65*	1	-2	-27
CCC(C)c1ccc(OCCn2ccnc2)cc1 (stereo not given)	-17	71*	1	-2	2
